Experimental data as given in ChEMBL document CHEMBL4715906, “Antileishmanial macrolides from ant-associated Streptomyces sp. ISID311” (Bioorg Med Chem, 2021).
Active and inactive are the calls of the source. The calls are words filed in the database; no cut-off is given here.

Key:
[1] = test system: Escovopsis; assay: Antifungal activity against Escovopsis ICBG1251 at 100 ug measured after 21 days by ISP-2 agar based assay; format: functional; details: dose 100.0 µg, time 21.0 day
How it was run: (§1)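 Agar plug challenge on ISP-2: the producing bacterium was grown alone at plate centre for 7 days, then each fungal strain was point-inoculated 3 cm from centre. 100 µg of compound or miconazole was applied directly at plate centre. Plates were monitored for 21 days at 28 °C, with two replicates per sample–fungus pair.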

[2] = test system: Escherichia coli; assay: Antibacterial activity against Escherichia coli ATCC 25922 by agar-based assay; format: functional, organism-based
[3] = test system: Bacillus subtilis; assay: Antibacterial activity against Bacillus subtilis NRS 231 by agar-based assay; format: functional, organism-based
[4] = test system: Escovopsis; assay: Antifungal activity against Escovopsis ICBG711 at 100 ug measured after 21 days by ISP-2 agar based assay; format: functional; details: dose 100.0 µg, time 21.0 day; how it was run: as §1
[5] = test system: Leishmania donovani; assay: Antileishmanial activity against Leishmania donovani MHOM/ET/67/HU3 axenic promastigotes assessed as parasite growth inhibition after 72 hrs by resorufin dye based fluorometric analysis; format: functional, organism-based; details: MHOM/ET/67/HU3, 72 h
How it was run: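 Axenic promastigotes, 1×10^5 per well in log phase, in M199 pH 7.4 with 10% heat-inactivated FCS at 28 °C. Ten 2-fold dilutions from 0.125 to 64 µM (10 mM DMSO stocks) were incubated for 72 h; miltefosine was the reference. Alamar Blue was added for 3 h, read at ex 536/em 588 nm, normalized to untreated wells, and IC50 obtained by variable-slope fit.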

[6] = test system: Cunninghamella; assay: Antifungal activity against Cunninghamella ICBG752 at 100 ug measured after 21 days by ISP-2 agar based assay; format: functional, organism-based; details: dose 100.0 µg, time 21.0 day; how it was run: as §1
[7] = test system: Escovopsis; assay: Antifungal activity against Escovopsis ICBG741 at 100 ug measured after 21 days by ISP-2 agar based assay; format: functional; details: dose 100.0 µg, time 21.0 day; how it was run: as §1
[8] = test system: Trichoderma; assay: Antifungal activity against Trichoderma ICBG1100 at 100 ug measured after 21 days by ISP-2 agar based assay; format: functional, organism-based; details: dose 100.0 µg, time 21.0 day; how it was run: as §1
[9] = Selectivity index, ratio of CC50 for human THP1 cells to IC50 for antileishmanial activity against Leishmania donovani MHOM/ET/67/HU3 amastigotes infected in human THP1 cells after 120 hrs; format: toxicity, cell-based; details: read-out: Ratio CC50/IC50
How it was run: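 Index computed as CC50 in PMA-differentiated THP-1 cells (120 h Alamar Blue read-out) divided by IC50 against intracellular amastigotes in THP-1 (120 h exposure, Giemsa count).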

[10] = test system: Leishmania donovani; assay: Antileishmanial activity against Leishmania donovani MHOM/ET/67/HU3 amastigotes infected in human THP1 cells assessed as parasite growth inhibition after 120 hrs by giemsa staining based inverted microscopic analysis; format: functional, organism-based; details: MHOM/ET/67/HU3, THP-1, 120 h
How it was run: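 THP-1 cells (2×10^4/well, RPMI-1640) were differentiated with PMA 20 ng/mL for 72 h at 37 °C, 5% CO2. They were infected with late-stage promastigotes (2×10^5/well) for 24 h, washed, then exposed to serial dilutions for 120 h with a miltefosine control. Cells were methanol-fixed and Giemsa-stained, and amastigotes per macrophage counted microscopically relative to untreated wells. IC50 was from a variable-slope fit.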

[11] = Cytotoxicity against human THP1 cells assessed as growth inhibition after 120 hrs by Alamar blue dye based fluorometric analysis; format: cell-based; details: THP-1 cells
How it was run: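 PMA-differentiated THP-1 cells (2×10^4/well, PMA 20 ng/mL, 72 h, 37 °C, 5% CO2) were exposed to serial dilutions for 120 h with a doxorubicin control. Alamar Blue was added for 3 h, read at ex 536/em 588 nm, and inhibition taken relative to untreated wells. IC50 was from a variable-slope fit; mean ± SD of 3 biological replicates.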

[12] = test system: Staphylococcus aureus; assay: Antibacterial activity against methicillin-sensitive Staphylococcus aureus Wichita by agar-based assay; format: functional, organism-based
[13] = test system: Pseudomonas aeruginosa; assay: Antibacterial activity against Pseudomonas aeruginosa Boston 41501 by agar-based assay; format: functional, organism-based
[14] = test system: Escovopsis; assay: Antifungal activity against Escovopsis ICBG740 at 100 ug measured after 21 days by ISP-2 agar based assay; format: functional; details: dose 100.0 µg, time 21.0 day; how it was run: as §1

Structure (SMILES): CC[C@H](O[C@H]1C[C@@](C)(O)[C@H](O[C@H]2CC[C@H](OC(=O)[C@H](C)[C@H](O)c3ccc4c(c3)C(=O)C=C(C)C4=O)[C@@H](C)O2)[C@H](C)O1)[C@H](C)[C@H](O)[C@@H](C)[C@H](O)[C@H](C)[C@H]1OC(=O)/C=C/[C@H](C)[C@H](O)C[C@H](O)CCC[C@@H](O)CC[C@@H](C)[C@H](O)C(=O)[C@@]2(O)C[C@@H](O)C[C@@H](C[C@@H](O)C[C@H](O)C[C@H](O)CCC[C@H](O)/C=C/[C@@H]1C)O2
- Activity [1]: Active
- Activity [2]: inactive
- Activity [3]: inactive
- Activity [4]: Active
- IC50 [5]: 0.118 µM
- Activity [6]: inactive
- Activity [7]: Active
- Activity [8]: inactive
- selectivity ratio at 120 h [9]: 4.94
- IC50 [10]: 2.32 µM
- CC50 at 120 h [11]: 11.5 µM
- Activity [12]: inactive
- Activity [13]: inactive
- Activity [14]: Active

Structure (SMILES): COc1cccc2c1C(=O)c1c(O)c3c(c(O)c1C2=O)C[C@@](O)(C(=O)CO)C[C@@H]3O[C@H]1C[C@H](N)[C@H](O)[C@H](C)O1 [DOXORUBICIN]
- CC50 at 120 h [11]: 0.58 µM

Structure (SMILES): CC[C@H](O[C@H]1C[C@@](C)(O)[C@H](O[C@H]2CC[C@H](OC(=O)[C@H](C)[C@H](O)c3ccc4c(c3)C(=O)C=C(C)C4=O)[C@@H](C)O2)[C@H](C)O1)[C@H](C)[C@H](O)[C@@H](C)[C@H](O)[C@H](C)[C@H]1OC(=O)/C=C/[C@H](C)[C@H](O)C[C@H](O)CCC[C@@H](O)CC[C@@H](C)[C@H](O)C(=O)[C@]2(O)O[C@H](C[C@@H](O)C[C@H](O)C[C@H](O)CCC[C@H](O)[C@@H]3O[C@H]3[C@@H]1C)C[C@H](O)[C@H]2O
- Activity [1]: Active
- Activity [2]: inactive
- Activity [3]: inactive
- Activity [4]: Active
- IC50 [5]: 0.046 µM
- Activity [6]: inactive
- Activity [7]: Active
- Activity [8]: inactive
- selectivity ratio at 120 h [9]: 83.2
- IC50 [10]: 0.073 µM
- CC50 at 120 h [11]: 6.07 µM
- Activity [12]: inactive
- Activity [13]: inactive
- Activity [14]: Active

Structure (SMILES): CCCCCCCCCCCCCCCCOP(=O)([O-])OCC[N+](C)(C)C [MILTEFOSINE]
- IC50 [5]: 4.98 µM
- selectivity ratio at 120 h [9]: 11.4
- IC50 [10]: 5.33 µM
- CC50 at 120 h [11]: 60.7 µM

Structure (SMILES): CC[C@H](O[C@H]1C[C@@](C)(O)[C@H](O[C@H]2CC[C@H](OC(=O)[C@H](C)[C@H](O)c3ccc4c(c3)C(=O)C=C(C)C4=O)[C@@H](C)O2)[C@H](C)O1)[C@H](C)[C@H](O)[C@@H](C)[C@H](O)[C@H](C)[C@H]1OC(=O)/C=C/[C@H](C)[C@H](O)C[C@H](O)CCC[C@@H](O)CC[C@@H](C)[C@H](O)C(=O)[C@@]2(O)C[C@@H](O)C[C@@H](C[C@@H](O)C[C@H](O)C[C@H](O)CCC[C@H](O)[C@@H]3O[C@H]3[C@@H]1C)O2
- Activity [1]: Active
- Activity [2]: inactive
- Activity [3]: inactive
- Activity [4]: Active
- IC50 [5]: 0.034 µM
- Activity [6]: inactive
- Activity [7]: Active
- Activity [8]: inactive
- selectivity ratio at 120 h [9]: 70.3
- IC50 [10]: 0.091 µM
- CC50 at 120 h [11]: 6.4 µM
- Activity [12]: inactive
- Activity [13]: inactive
- Activity [14]: Active
